Screening data: PubChem BioAssay, several laboratories
Rpn11 block = blocks the human proteasome subunit Rpn11; 360,000 tested, 0.59% active; calls only at 20 µM; O00487; human 26S proteasome, Ub4-pepOG fluorescence polarization; 20S core pre-blocked with epoxomicin;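 active means inhibition at 20 µM, scaled to each plate's controls, above about 33%, limit read from the data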
Target sequence (O00487 whole entry, looked up): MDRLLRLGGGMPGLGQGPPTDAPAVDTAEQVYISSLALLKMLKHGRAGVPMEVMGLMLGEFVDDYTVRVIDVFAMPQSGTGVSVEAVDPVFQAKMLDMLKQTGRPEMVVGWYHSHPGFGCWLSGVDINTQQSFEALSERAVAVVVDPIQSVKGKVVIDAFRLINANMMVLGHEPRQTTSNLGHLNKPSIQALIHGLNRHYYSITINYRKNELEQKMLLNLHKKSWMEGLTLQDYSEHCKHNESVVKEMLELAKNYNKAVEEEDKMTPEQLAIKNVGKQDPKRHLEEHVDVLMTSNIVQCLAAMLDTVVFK
HNF4A DNA FP = change in binding of human HNF4 alpha to DNA; HNF4a-FITC DNA binding, fluorescence polarization, 1 h; 360,000 tested, 0.3% active; P41235; activity change, % at 10 µM; in the data active means activity change above about 30%, passing the limit was not always enough
CSN deneddyl inh = CSN deneddylation inhibition; inhibition, % at 12.5 µM; AID 651999; 360,000 tested, 0.38% active; Purified CSN, SCF-Nedd8-OG deneddylation, fluorescence polarization;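 active means pattern-corrected inhibition above about 35%, with an unprinted fluorescence ratio check between 0.5 and 1.5, limit read from the data, passing the limit was not always enough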;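 further: 0% = enzyme with substrate and 100% = substrate without enzyme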
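Assay system: HEK293T-derived human Csn5 enzyme; quantity: 0.24 nM enzyme; medium: Tris/NaCl/DTT buffer, pH 7.5; also added: substrate SCFSkp2-Nedd8OG, 10 nM; doses: 12.5 µM compound; schedule: 90 min reaction at room temperature; signal: FP; read-out: % inhibition of substrate cleavage by Csn5; benchmarks: substrate-only high control, full reaction low control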
IDE cell activ = boosts human insulin-degrading enzyme activity in HEK cells; FAbeta-B cleavage, fluorescence polarization; 0% vehicle, 100% cell-free pure enzyme wells; P14735; 340,000 tested, 0.073% active; activation, % at 5.96 µM;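 active means activation above the mean of all tested compounds plus 3 SD, set per screening campaign, cut at about 17% in these data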
TPT1 inh = inhibitors of Candida albicans tRNA 2'-phosphotransferase TPT1; inhibition, % at 5 µM; recombinant caTPT1, FP RNA substrate dephosphorylation; 300,000 tested, 0.81% active; AID 1962;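 active means inhibition above the mean of all tested compounds plus 3 SD, set per screening campaign, cut at about 24% in these data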;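 further: plate controls were DMSO alone for no effect and ferristatin control at 100 nM for full effect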
IDE cell inh = inhibits human insulin-degrading enzyme in HEK cells; P14735; FAbetaB cleavage, fluorescence polarization; inhibition, % at 5.59 µM; 320,000 tested, 0.41% active; AID 434962;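 active means percent inhibition above the average of all tested compounds plus 3 SD, set per screening campaign, cut at about 16% in these data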;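 further: IDE supplied by intact live HEK cells; FP after avidin binding of uncleaved biotin substrate so inhibition keeps polarization high; 0% = DMSO wells and 100% = 60 µM reference IDE inhibitor Ii1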
* = called active by the depositor; i = inactive; . = no result given; + = active, no number; ! = a repeat was not active. Shown are actives, neighbours in structure and some others; about 1.7% of the full set was active somewhere.

SMILES	Rpn11 block	HNF4A DNA FP	CSN deneddyl inh	IDE cell activ	TPT1 inh	IDE cell inh
N#CC1=C(N)SC(N)=C(C#N)C1c1ccoc1	.	.	.	.	32*	15
Cc1ccc(OCCNC(=O)CCNS(=O)(=O)c2ccc(C)cc2)cc1	i	0	-1	3	-2	2
O=C(C1CCN(S(=O)(=O)Cc2ccccc2)CC1)N1CCN(c2ncccn2)CC1	i	1	101*	-1	-3	3
CC(C)c1nc2ccc(NC(=O)C34CC5CC(CC(C5)C3)C4)cc2[nH]1	i	1	3	-3	-2	0
CS(=O)(=O)Nc1cccc(C2=NN(S(C)(=O)=O)C(c3ccc4c(c3)OCO4)C2)c1 (configuration not stated)	i	36*	-4	0	3	4
Cn1nnnc1Sc1ncnc2scc(-c3ccc(F)cc3)c12	+	21	10	4	24	3
COc1ccc(OC)c(S(=O)(=O)N2CCN(C(=O)NC3CCCCC3)CC2)c1	i	3	1	-5	.	3
C#CCOCCOCCOCCNc1nc(N2CCN(C(=O)C([C@@H](C)O)n3cc([C@@H](N)CCCCN)nn3)CC2)nc(N2CCN(C(=O)[C@H](CCCN=C(N)N)n3cc(C(N)[C@@H](C)CC)nn3)CC2)n1 (some centres not stated)	i	61*	16	3	.	-2
Oc1c(C=C2N=c3ccccc3=N2)sc(=S)n1-c1ccc(F)cc1	i	39*!	-5	3	19	7
Cc1ccc(/C=C2\SC(=S)N(/N=C/c3cc([N+](=O)[O-])ccc3O)C2=O)o1	+	-44	56*	2	7	-4
COc1ccc(NC(=O)C2(C)Cc3c(-c4ccc(NC(C)=O)cc4)ccnc3O2)cn1 (configuration not stated)	i	-6	0	.	.	.
Cc1cccc(NC(=O)c2cc(-c3cc(C)cc(C)c3O)n[nH]2)c1	i	31*	2	0	-1	2
FC(F)(F)Oc1ccc(NC(=S)Nc2ccccc2N2CCOCC2)cc1	i	-1	0	2	2	0
CCCCOC(=O)CSC1=C(C#N)C(c2ccccc2OC)C(C#N)C(=O)N1 (configuration not stated)	i	0	1	1	-2	7
COCO/C=C(\NC(C)=O)c1ccccc1	i	3	-9	31*	.	2
Cc1ccc(-n2nnnc2CS(=O)(=O)c2ccccc2)c(C)c1	i	2	6	-3	-2	4
O=C(NCC(=O)N(CC1CCCO1)C(C(=O)NC1CCCCC1)c1cccnc1)c1cccs1 (configuration not stated)	i	1	-3	8	-1	2
c1ccc(CC[C@@H]2CC[C@@H](CCc3ccccc3)N2)cc1	i	7	43*	3	.	6
COCCCn1c(=N)c(C(N)=S)cc2c(=O)n3cccc(C)c3nc21	i	-5	-2	2	8	4
CCCCn1c(NS(=O)(=O)c2ccccc2)c(S(=O)(=O)c2ccc(C)cc2)c2nc3ccccc3nc21	i	-1	57*	-9	-2	-8
O=C(COc1ccc(S(=O)(=O)N2CCCC2)cc1Cl)NCc1ccccn1	i	1	-3	4	2	5
Cc1cc(C)cc(NC(=O)Cn2nnc(C(=O)NCCc3ccccc3)c2N)c1	i	-1	37*	1	1	0
OCCCc1nc2n(n1)C(c1cccs1)C=C(c1ccc(Br)cc1)N2 (configuration not stated)	.	.	.	.	-58	135*
Cc1cnc(NC(=O)CCNC(=O)c2ccc([N+](=O)[O-])cc2)s1	i	-5	-3	0	2	2
CCOC(=O)c1cc(NC(=O)c2ccccc2)c(=O)oc1C(F)(F)F	i	46*	14	12	.	.
SMILES	Rpn11 block	HNF4A DNA FP	CSN deneddyl inh	IDE cell activ	TPT1 inh	IDE cell inh
Cc1ccc(S(=O)(=O)c2c(N)n(CCCO)c3nc4ccccc4nc23)cc1	i	1	41*	8	-5	5
CCCCN(C)C1=CC2=CC(=C(C#N)C#N)CCC2CC1 (configuration not stated)	.	-98	-75	46*	3	-13
CCOc1ccccc1N(CC(=O)NCc1ccncc1)S(=O)(=O)c1ccccc1	i	1	2	2	-1	1
C#CCOCCOCCOCCNc1nc(N2CCN(C(=O)CCCCCCCCCCNC(=O)[C@H](CCCCN)n3cc(C[C@@H](C)CC)nn3)CC2)nc(N2CCN(C(=O)CCCCCCCCCCNC(=O)[C@@H]([C@H](C)O)n3cc(C)nn3)CC2)n1	i	65*	66*	34*	-1	-6
CCCCNc1c(-c2ccc(SC(C)CC)cc2)nc2cnccn12 (configuration not stated)	i	-8	-3	20*	.	-3
Cc1ccc(NC(=O)Cn2nnc(C(=O)NCCc3ccccc3)c2N)c(C)c1	i	-2	55*	5	-1	2
CCCCn1c(NC(=O)c2ccco2)c(S(=O)(=O)c2ccc(C)cc2)c2nc3ccccc3nc21	.	68*	54*	-6	.	.
O=C(COc1ccccc1)Nc1nnc(C23CC4CC(CC(C4)C2)C3)s1	i	0	1	7	-2	1
Cc1ccc(S(=O)(=O)NN2C(=O)c3ccccc3NC2C)cc1 (configuration not stated)	i	-4	-2	-3	-1	3
CCC1CCCCN1CCNS(=O)(=O)c1ccc2c(c1)oc(=O)n2C (configuration not stated)	i	-4	0	1	1	2
COc1ccc(CCNC(=O)COC(=O)C2CC2C)cc1OC (configuration not stated)	i	6	1	22*	.	-3
COc1cccc(/C=C2\SC(=S)N(C(Cc3ccccc3)C(=O)O)C2=O)c1 (configuration not stated)	i	54*	-1	7	-1	0
O=C(Nc1ccc(Cl)cc1)c1ccco1	i	-2	4	-1	-1	-1
Cn1c(=O)c2c(-c3ccccc3)n(-c3cccc(Br)c3)cc2n(C)c1=O	i	2	5	.	.	.
CCCCN1CC(COCc2ccccc2)Oc2cccc(NCc3ccc(OC)cc3)c2S1(=O)=O (configuration not stated)	i	6	2	5	.	.
Cc1cc(NS(=O)(=O)c2ccc(NC(=S)NC(=O)/C=C/c3ccccc3)cc2)no1	i	1	6	2	-2	-2
CC(C)(/C=N/O)N(O)C=C1C=CC(=O)C=C1	i	-3	0	7	-4	-6
CC1(C)OC(c2ccccc2)=C/C(=C/C=C2C(=O)c3ccccc3C2=O)O1	i	84*	29	-11	-5	6
C#CCOCCOCCOCCNc1nc(N2CCN(C(=O)C(Cc3cc4ccccc4[nH]3)n3cc(C(N)C(C)CC)nn3)CC2)nc(N2CCN(C(=O)C(Cc3cc4ccccc4[nH]3)n3cc(C(N)C(C)CC)nn3)CC2)n1 (configuration not stated)	i	1	44*	1	3	5
Cc1c(C(=O)NCc2ccccn2)sc2nc(-c3ccccc3)cn12	i	4	4	-6	3	8
